Source: ChEMBL document CHEMBL1773052, “3-Trifluoromethylquinoxaline N,N'-dioxides as anti-trypanosomatid agents. Identification of optimal anti-T. cruzi agents and mechanism of action studies” (J Med Chem, 2011)
Activity calls are given as the source filed them. The rule behind the calls is not given here.

Columns and labels:
Salmonella typhimurium [1] = experiment: Mutagenic activity in Salmonella Typhimurium TA98 assessed as number of revertants at 0.2 to 15 ug/plate by Ames test in presence of S9 fraction; type: toxicity, organism-based; details: salmonella enterica subsp. enterica serovar typhimurium
How it was run: (§1)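 Direct plate incubation with S. typhimurium TA98 on minimal glucose agar. Toxicity to the strain tested first; doses run in triplicate from DMSO solutions, DMSO as negative control. Metabolic activation with 500 μL Aroclor-treated mouse liver S9. Positive controls: 4-nitro-o-phenylenediamine 20.0 μg/plate without S9; 2-aminofluorene 10.0 μg/plate with S9. Revertants counted manually; mutagenic if ≥2-fold the negative control at two consecutive doses.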

Salmonella typhimurium [2] = experiment: Mutagenic activity in Salmonella Typhimurium TA98 assessed as number of revertants at 0.2 to 15 ug/plate by Ames test in absence of S9 fraction; type: toxicity, organism-based; details: salmonella enterica subsp. enterica serovar typhimurium; how it was run: as §1
Trypanosoma cruzi [3] = experiment: Antitrypanosomal activity against Trypanosoma cruzi Tulahuen 2 epimastigotes assessed as growth inhibition at 25 uM after 5 days relative to control; type: functional; details: Tulahuen 2, 120 h, read-out: GI
How it was run: (§2)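 Epimastigotes grown axenically at 28 °C in BHI-tryptose + 5% FBS; a 10-day stationary culture was inoculated to 1 × 10⁶ cells/mL. Drug added from DMSO stock, final DMSO ≤0.4%, vehicle control. A600 read daily. PGI on day 5 corrects for day-0 absorbance, relative to control. […] Three independent experiments.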

Trypanosoma cruzi [4] = experiment: Antitrypanosomal activity against Trypanosoma cruzi Tulahuen 2 epimastigotes assessed as growth inhibition after 5 days; type: functional; details: Tulahuen 2, 120 h, read-out: ID50; how it was run: as §2
Trypanosoma cruzi [5] = experiment: Inhibition of mitochondrial dehydrogenase activity in Trypanosoma cruzi Y epimastigotes at 20 uM up to 120 mins by MTT assay
How it was run: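 Y-strain epimastigotes, 10⁶ per well in 500 μL medium, treated with 20 μM compound at 28 °C, untreated wells as time-matched controls. At each time point cells counted, then MTT (50 μL of 5 mg/mL in PBS) added for 4 h. Stopped with acidic isopropanol, A570 read. Activity given as percent of untreated control.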

Trypanosoma cruzi [6] = experiment: Antitrypanosomal activity against Trypanosoma cruzi CL Brener clone infected in BALB/c mouse assessed as reduction of parasitemia level at 10 mg/kg/day, po by ELISA; type: functional, organism-based
How it was run: (§3)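 Male BALB/c or Swiss albino mice, 30 days old, SPF, infected ip with 10³ blood trypomastigotes (CL Brener or Y). Oral dosing in PBS for 10 days. Controls: 10 mice on PBS; treated groups of 8. Tail-vein parasitemia weekly for 60 days, mortality recorded. Anti-T. cruzi antibodies measured by ELISA, run twice, at 30 and 60 or 90 days post-infection.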

Salmonella typhimurium [7] = experiment: Mutagenic activity in Salmonella Typhimurium TA98 assessed as number of revertants at 0.05 to 4 ug/plate by Ames test in presence of S9 fraction; type: toxicity, organism-based; details: salmonella enterica subsp. enterica serovar typhimurium; how it was run: as §1
Trypanosoma cruzi [8] = experiment: Antitrypanosomal activity against Trypanosoma cruzi CL Brener clone trypomastigotes in parasite infected BALB/c mouse blood assessed as parasite lysis at 250 ug/ml after 24 hrs relative to control; type: functional
How it was run: (§4)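 Blood from BALB/c mice 7 days post-infection, taken by cardiac puncture into 3.8% sodium citrate (7:3). Compounds dissolved in DMSO, diluted in PBS to 100 or 250 μg/mL. 10 μL mixed with 100 μL infected blood (~10⁶ parasites/mL), in triplicate. Shaken 10 min at RT, held 4 °C for 24 h. Parasites counted by microscopy; gentian violet 250 μg/mL as standard.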

Trypanosoma cruzi [9] = experiment: Antitrypanosomal activity against Trypanosoma cruzi Y infected in Swiss albino mouse assessed as increase of mouse survival days at 10 mg/kg/day, po relative to control; type: functional
Trypanosoma cruzi [10] = experiment: Antitrypanosomal activity against Trypanosoma cruzi CL Brener clone infected in BALB/c mouse assessed as reduction of microbial antibody level at 10 mg/kg/day, po after 90 days by Wilconxon test; type: functional, organism-based; how it was run: as §3
Trypanosoma cruzi [11] = experiment: Antitrypanosomal activity against Trypanosoma cruzi CL Brener clone infected in BALB/c mouse assessed as increase of mouse survival days at 10 mg/kg/day, po relative to control; type: functional
Salmonella typhimurium [12] = experiment: Mutagenic activity in Salmonella Typhimurium TA98 assessed as number of revertants at 0.05 to 4 ug/plate by Ames test in absence of S9 fraction; type: toxicity, organism-based; details: salmonella enterica subsp. enterica serovar typhimurium; how it was run: as §1
Trypanosoma cruzi [13] = experiment: Antitrypanosomal activity against Trypanosoma cruzi CL Brener clone infected in BALB/c mouse assessed as reduction of microbial antibody level at 10 mg/kg/day, po after 30 days by Wilconxon test; type: functional, organism-based; how it was run: as §3
[14] = Cytotoxicity against mouse J774 cells; type: cell-based; details: read-out: ID50 (the source's name)
Trypanosoma cruzi [15] = experiment: Antitrypanosomal activity against Trypanosoma cruzi Y infected in Swiss albino mouse assessed as reduction of parasitemia level at 10 mg/kg/day, po by ELISA; type: functional, organism-based; how it was run: as §3
[16] = Selectivity index, ratio of ID50 for mouse J774 cells to ID50 for Trypanosoma cruzi Tulahuen 2 epimastigotes; type: toxicity, cell-based; details: J774 cells versus Trypanosoma cruzi Tulahuen 2 epimastigotes, read-out: Selectivity Index
Leishmania braziliensis = experiment: Antileishmanial activity against Leishmania braziliensis MHOM/BR/00/LTB300 promastigotes assessed as cell death after 2 days by MTT assay; type: functional; details: MHOM/BR/00/LTB300, 48 h, read-out: ID50 (the source's name)
How it was run: (§5)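 Parasites in exponential growth, in BHI-tryptose + 5% FBS for T. cruzi or RPMI + 5% FBS for L. braziliensis, 28 °C, 24-well plates. Compounds in DMSO; miltefosine in ethanol. 2-day exposure, two PBS-glucose (5.5 mM) washes, then MTT 0.4 mg/mL for 4 h at 28 °C. SDS-isopropanol lysis, OD read. Triplicates, six growth controls.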

Trypanosoma cruzi [17] = experiment: Antitrypanosomal activity against Trypanosoma cruzi CL Brener clone infected in Swiss albino mouse assessed as increase of mouse survival days at 10 mg/kg/day, po relative to control; type: functional
Trypanosoma cruzi [18] = experiment: Antitrypanosomal activity against Trypanosoma cruzi CL Brener clone trypomastigotes in parasite infected BALB/c mouse blood assessed as parasite lysis at 100 ug/ml after 24 hrs relative to control; type: functional; how it was run: as §4
Trypanosoma cruzi [19] = experiment: Antitrypanosomal activity against Trypanosoma cruzi CL Brener clone epimastigotes assessed as cell death after 2 days by MTT assay; type: functional; details: 48 h, read-out: ID50 (the source's name); how it was run: as §5
Trypanosoma cruzi [20] = experiment: Antitrypanosomal activity against Trypanosoma cruzi Y infected in Swiss albino mouse assessed as increase of mouse survival days at 30 mg/kg/day, po relative to control; type: functional
Trypanosoma cruzi [21] = experiment: Antitrypanosomal activity against Trypanosoma cruzi Y infected in Swiss albino mouse assessed as reduction of microbial antibody level at 10 to 30 mg/kg/day, po by Wilconxon test; type: functional, organism-based; how it was run: as §3
Trypanosoma cruzi [22] = experiment: Antitrypanosomal activity against Trypanosoma cruzi CL Brener clone infected in Swiss albino mouse assessed as increase of mouse survival days at 50 mg/kg/day, po relative to control; type: functional
Trypanosoma cruzi [23] = experiment: Antitrypanosomal activity against Trypanosoma cruzi CL Brener clone epimastigotes assessed as cell death at 25 uM after 2 days by MTT assay relative to control; type: functional
How it was run: (§6)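 Epimastigotes of each strain taken in exponential growth in BHI-tryptose with 5% FBS, 1 mL per well. Compounds added from DMSO and kept 2 days at 28 °C. Cells washed twice and resuspended in PBS-glucose (5.5 mM), then given 0.4 mg/mL MTT for 4 h at 28 °C. Lysis in SDS-isopropanol, OD read. Triplicate wells, six growth controls. PCyt taken against control, corrected for medium-only wells.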

Trypanosoma cruzi [24] = experiment: Antitrypanosomal activity against Trypanosoma cruzi Y infected in Swiss albino mouse assessed as reduction of parasitemia level at 10 to 30 mg/kg/day, po by ELISA; type: functional, organism-based; how it was run: as §3
Trypanosoma cruzi [25] = experiment: Antitrypanosomal activity against Trypanosoma cruzi Y epimastigotes assessed as cell death after 2 days by MTT assay; type: functional; details: 48 h, read-out: ID50 (the source's name); how it was run: as §5
Trypanosoma cruzi [26] = experiment: Antitrypanosomal activity against Trypanosoma cruzi Y epimastigotes assessed as cell death at 25 uM after 2 days by MTT assay relative to control; type: functional; how it was run: as §6
Trypanosoma cruzi [27] = experiment: Antitrypanosomal activity against Trypanosoma cruzi CL Brener clone infected in Swiss albino mouse assessed as reduction of parasitemia level at 10 mg/kg/day, po after 55 days by ELISA; type: functional, organism-based; details: in the assay text read “after 53 days” for “after 55 days”; how it was run: as §3
Salmonella typhimurium [28] = experiment: Mutagenic activity in Salmonella Typhimurium TA98 assessed as number of revertants at 0.005 to 15 ug/plate by Ames test in absence of S9 fraction; type: toxicity, organism-based; details: salmonella enterica subsp. enterica serovar typhimurium; how it was run: as §1
Trypanosoma cruzi [29] = experiment: Antitrypanosomal activity against Trypanosoma cruzi Colombiana epimastigotes assessed as cell death at 25 uM after 2 days by MTT assay relative to control; type: functional; how it was run: as §6
Salmonella typhimurium [30] = experiment: Mutagenic activity in Salmonella Typhimurium TA98 assessed as number of revertants at 0.005 to 15 ug/plate by Ames test in presence of S9 fraction; type: toxicity, organism-based; details: salmonella enterica subsp. enterica serovar typhimurium; how it was run: as §1
Trypanosoma cruzi [31] = experiment: Antitrypanosomal activity against Trypanosoma cruzi CL Brener clone infected in BALB/c mouse assessed as reduction of microbial antibody level at 50 mg/kg/day, po after 90 days by Wilconxon test; type: functional, organism-based; how it was run: as §3
Trypanosoma cruzi [32] = experiment: Antitrypanosomal activity against Trypanosoma cruzi Y infected in Swiss albino mouse assessed as reduction of microbial antibody level at 50 mg/kg/day, po by Wilconxon test; type: functional, organism-based; how it was run: as §3
Trypanosoma cruzi [33] = experiment: Antitrypanosomal activity against Trypanosoma cruzi Y infected in Swiss albino mouse assessed as increase of mouse survival days at 50 mg/kg/day, po relative to control; type: functional
Trypanosoma cruzi [34] = experiment: Antitrypanosomal activity against Trypanosoma cruzi CL Brener clone infected in BALB/c mouse assessed as increase of mouse survival days at 50 mg/kg/day, po relative to control; type: functional

CC(=O)c1c(C)[n+]([O-])c2cc(F)c(F)cc2[n+]1[O-]
Activity (Salmonella typhimurium [1]): Toxic | Activity (Salmonella typhimurium [2]): Toxic | inhibition of growth at 25 µM (Trypanosoma cruzi [3]): 100% | IC50 (Trypanosoma cruzi [4]): 400 nM

CC(=O)c1c(C(F)(F)F)[n+]([O-])c2cc(F)c(F)cc2[n+]1[O-]
inhibition (Trypanosoma cruzi [5]): Active | Activity (Trypanosoma cruzi [6]): Active | Activity (Salmonella typhimurium [7]): Toxic | Activity (Trypanosoma cruzi [8]): 80% | survival at 10 mg/kg/day (Trypanosoma cruzi [9]): 62.5% | Activity (Trypanosoma cruzi [10]): Active | inhibition of growth at 25 µM (Trypanosoma cruzi [3]): 100% | IC50 (Trypanosoma cruzi [4]): 390 nM | survival at 10 mg/kg/day (Trypanosoma cruzi [11]): 100% | Activity (Salmonella typhimurium [12]): Toxic | Activity (Trypanosoma cruzi [13]): Active | CC50 [14]: 10600 nM | Activity (Trypanosoma cruzi [15]): inactive | selectivity ratio [16]: 27.2

O=C(c1ccccc1)c1c(C(F)(F)F)[n+]([O-])c2cc(F)c(F)cc2[n+]1[O-]
IC50 (Leishmania braziliensis): 1300 nM | inhibition (Trypanosoma cruzi [5]): Active | Activity (Trypanosoma cruzi [6]): Active | survival at 10 mg/kg/day (Trypanosoma cruzi [17]): 100% | Activity (Trypanosoma cruzi [18]): 63% | IC50 (Trypanosoma cruzi [19]): 1100 nM | Activity (Trypanosoma cruzi [8]): 84% | survival at 30 mg/kg/day (Trypanosoma cruzi [20]): 87.5% | Activity (Trypanosoma cruzi [21]): Active | survival at 10 mg/kg/day (Trypanosoma cruzi [9]): 100% | inhibition of growth at 25 µM (Trypanosoma cruzi [3]): 100% | IC50 (Trypanosoma cruzi [4]): 700 nM | survival at 10 mg/kg/day (Trypanosoma cruzi [11]): 100% | survival at 50 mg/kg/day (Trypanosoma cruzi [22]): 100% | Activity (Trypanosoma cruzi [23]): 96% | Activity (Trypanosoma cruzi [24]): Active | IC50 (Trypanosoma cruzi [25]): 1800 nM | Activity (Trypanosoma cruzi [26]): 100% | Activity (Trypanosoma cruzi [27]): Active | CC50 [14]: 8000 nM | Activity (Salmonella typhimurium [28]): Non-toxic | selectivity ratio [16]: 11.4 | Activity (Trypanosoma cruzi [29]): 100% | Activity (Salmonella typhimurium [30]): Non-toxic

O=C(Cn1ccnc1[N+](=O)[O-])NCc1ccccc1 [BENZNIDAZOLE]
Activity (Trypanosoma cruzi [31]): inactive | Activity (Trypanosoma cruzi [32]): Active | survival at 50 mg/kg/day (Trypanosoma cruzi [22]): 100% | survival at 50 mg/kg/day (Trypanosoma cruzi [33]): 87.5% | survival at 50 mg/kg/day (Trypanosoma cruzi [34]): 75%
